What is called pKd is the negative decadic logarithm of the Kd, by convention in mol/L. For orientation: pIC50 means the IC50 on a negative log10 scale, so that one unit is a factor of ten. What is called pKi is the Ki on a negative log10 scale, so that one unit is a factor of ten.

The values that follow come from ChEMBL document CHEMBL2163322, “Identification of small molecule inhibitors of the HIV-1 nucleocapsid-stem-loop 3 RNA complex” (J Med Chem, 2012).

Structures are written as SMILES. pIC50, pKd, pKi: −log10 of the molar value. Active and inactive are the calls of the source. The rule behind the calls is not given here.

For experiment [1], the target named is Nucleic Acid. Kind of experiment: Binding affinity to double stranded RNA by fluorescence spectrometry. The experiment is classed as nucleic-acid assay. The settings on record: for pKd: read-out: Kd(app). The essentials: (§1)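 Fluorescence titration of 5′-fluorescein-labeled RNA (25 nM) in 10 mM Tris-HCl pH 7.4, 25 mM NaCl at 25 °C. Ligand is added stepwise until the signal plateaus, with 3–5 min equilibration per addition. Excitation is 490 nm; emission at 517 nm is used. Fraction bound is fit to a 1:1 model, or a 2:1 cooperative model for one ligand, to give apparent KD. Fluorescein-only and DMSO controls are run. SD is from at least three measurements.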

The target of experiment [2] is Nucleic Acid. The experiment is described as follows: Binding affinity to HIV 1 fluorescein-labeled SL3 RNA by fluorescence spectrometry. As to conditions: for pKd: read-out: Kd(app); for Activity: Human immunodeficiency virus 1. The experiment is classed as nucleic-acid assay, Human immunodeficiency virus 1. In a few lines: as §1
In experiment [3] the target is Nucleic Acid. Kind of experiment: Binding affinity to single stranded RNA by fluorescence spectrometry. The settings on record: for pKd: read-out: Kd(app). The experiment is classed as nucleic-acid assay. In a few lines:
as §1

Experiment [4] addresses Nucleic Acid. Kind of experiment: Binding affinity to single stranded RNA assessed as second binding dissociation constant by ITC analysis. The experiment is classed as nucleic-acid assay. As to conditions: read-out: Kd(app). In a few lines: (§2)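 Isothermal titration calorimetry at 25 °C. Ligand at 1 mM is injected in 10 μL aliquots into 20 μM RNA. Both are in 10 mM sodium phosphate pH 7.4 with 10% DMSO. Injections last 24 s and are spaced 240 s apart. Heats are corrected with ligand-into-buffer controls. KD values come from a sequential two-site binding fit to heat versus ligand:RNA molar ratio. SD is from two measurements.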
(In general: Isothermal titration calorimetry measures the heat released or taken up as one component is titrated into another.)

For experiment [5], the target named is Nucleic Acid. The experiment is described as follows: Binding affinity to single stranded RNA by ITC analysis. As to conditions: read-out: Kd(app). The experiment is classed as nucleic-acid assay. The essentials:
as §2

Experiment [6] deals with Nucleic Acid. Kind of experiment: Selectivity ratio of Kd for single stranded RNA to Kd for HIV 1 SL3 RNA. The experiment is classed as nucleic-acid assay.
For experiment [7], the target named is Nucleic Acid. Kind of experiment: Binding affinity to double stranded RNA assessed as second binding dissociation constant by ITC analysis. The experiment is classed as nucleic-acid assay. As to conditions: read-out: Kd(app). The essentials: as §2
Experiment [8] has as its target Nucleic Acid. Kind of experiment: Binding affinity to HIV 1 SL3 RNA by ITC analysis. The experiment is classed as nucleic-acid assay, Human immunodeficiency virus 1. As to conditions: read-out: Kd(app). The essentials:
as §2

The subject of experiment [9] is Nucleic Acid. Kind of experiment: Selectivity ratio of Kd for double stranded RNA to Kd for HIV 1 SL3 RNA. The experiment is classed as nucleic-acid assay.
The target in experiment [10] is Nucleic Acid. The experiment is described as follows: Binding affinity to double stranded RNA by ITC analysis. The settings on record: read-out: Kd(app). The experiment is classed as nucleic-acid assay. In a few lines:
as §2

The target of experiment [11] is Nucleic Acid. The experiment is described as follows: Destabilization of HIV1 [32P]-labeled SL3 RNA-NCp complex assessed as displacement of NCp from SL3 RNA after 1 hr by electrophoretic gel mobility shift assay. The experiment is classed as nucleic-acid assay, Human immunodeficiency virus 1. The settings on record: for pKi: read-out: Ki(app). In a few lines: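 Gel shift assay. Ligand is then added at rising concentrations for another 1 h. Samples are run on a 6% native gel at 4 °C. IC50 comes from a Hill fit of bound-RNA counts. Ki = IC50/(1+[PT]/KD). SD is from at least three experiments.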

Experiment [12] addresses Nucleic Acid. The experiment is described as follows: Binding affinity to HIV 1 SL3 RNA assessed as second binding dissociation constant by ITC analysis. The experiment is classed as nucleic-acid assay, Human immunodeficiency virus 1. The settings on record: read-out: Kd(app). The essentials: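 ITC at 25 °C: ligand (1 mM) in 10 mM sodium phosphate pH 7.4 with 10% DMSO injected in 10 μL aliquots into 20 μM SL3 RNA in the same buffer. Injections lasted 24 s at 240 s spacing. Heats of ligand-into-buffer titrations were subtracted. Heat versus ligand:RNA molar ratio was fit to a sequential two-site model, with the second KD taken from the second site. Two measurements.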

Experiment [13] concerns Nucleic Acid. The experiment is described as follows: Inhibition of HIV1 [32P]-labeled SL3 RNA interaction with NCp at 1mM after 1 hr by electrophoretic gel mobility shift assay. As to conditions: Human immunodeficiency virus 1. The experiment is classed as nucleic-acid assay. In a few lines: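 Screen for single-point inhibition. Ligand is added at a final 1 mM to a preformed NCp7–SL3 RNA complex and incubated 1 h. Bound and free RNA are then resolved by gel mobility shift assay.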

Regarding `Cc1cccn2c(=O)c3cc(C(=O)NC(C)c4ccccc4)c(=N)n(CCOCCO)c3nc12` (centres undefined), the pKd in [1] was 5.29; in experiment [2] it was 5.35; in [3] it was 5.39.
Taken in the same sequence, the figures for `COc1ccc(NCc2ccc([N+](=O)[O-])s2)cc1OC` were 5.08, 4.95 and 4.85.
`CC1CCN(c2ccc(N)cc2)CC1`: the outcome in experiment [1] and in experiment [3] was Active. Besides, the pKd in experiment [2] is 4.36.
For the molecule `O=C(C[n+]1cccc(C(=O)N/N=C/c2ccc(Br)cc2)c1)c1ccccc1`, the result in [2] was inactive.
On to `Cc1cccn2c(=O)c3cc(C(=O)N4CCN(C)CC4)c(=N)n(CC4CCCO4)c3nc12` (centres undefined), for which the pKd in experiment [2] was 5.00; in experiment [4], 1.92; in experiment [5] it was 3.55; in [7], 2.62; in [8] it was 4.84; in [10], 3.72. Also, the values for the Selectivity ratio in experiment [6] and in experiment [9] were 19 and 13, respectively.
For `O=C1NC(=S)NC(=O)C1=Cc1cn(-c2ccccc2)nc1-c1cc2c(ccc3ccccc32)oc1=O`, in [11], the pIC50 is 3.91 and the pKi is 4.40. In addition, the negative-log Kd (pKd) in experiment [8] was 4.17. Besides, in experiment [12], the pKd is 3.31.
Turning to `Cc1cccn2c(=O)c3cc(C(=O)NCCN4CCOCC4)c(=N)n(Cc4cccnc4)c3nc12`, the pKd was 5.08 in experiment [1], 5.30 in experiment [2] and 4.93 in [3].
Turning to `Nc1ccccc1NCCOc1ccccc1`, the outcome in [1] and in experiment [3] was Active. The negative-log Kd (pKd) in [2] is 4.29.
Take `O=C1c2ccccc2C(=O)c2c(NCCO)ccc(NCCO)c21`: the pKd in experiment [1] was 5.49; in experiment [2], 5.96; in experiment [3], 5.66. Besides, in [11], the pIC50 was 3.15. In experiment [11], the pKi was 3.70.
Turning to `N=C1NC(=O)/C(=C\c2ccc3ccccc3c2)S1`, the negative logarithm of the Kd (pKd) in experiment [1] is 4.95; in experiment [2], 4.96; in experiment [3] it was 5.05.
`O=C(Cc1ccccc1)Nc1ccc(N2CCCC2)cc1`: the outcome in [2] was inactive.
As for `O=C1Oc2ccccc2C(=O)/C1=C/N1C(=O)N/C(=C\c2ccccc2O)C1=O`, in experiment [11], the pIC50 was 3.47 and the pKi was 3.96. For the same molecule, in experiment [13], the inhibition result is “Active”.
As for `Nc1c(S(=O)(=O)O)cc(Nc2ccc(S(N)(=O)=O)cc2)c2c1C(=O)c1ccccc1C2=O`, in experiment [11], the pIC50 was 4.15. Besides, the pKi in [11] is 4.70. Moreover, the pKd is 4.96 in experiment [8] and 1.96 in [12].
As for `O=C1NC(=S)N/C1=C/c1ccc2ccccc2c1`, the pKd in experiment [1] is 4.92; in experiment [2] it was 4.88; in [3], 5.12.
`O=[N+]([O-])c1ccc(SCCO)c2ncccc12`: the figures for the pKd in [1], in experiment [2] and in experiment [3] were < 2.96, 4.05 and < 3.22, respectively. Moreover, the Selectivity ratio in experiment [6] was > 7; in experiment [9], > 12.
Turning to `CN1CCN(CCCN2c3ccccc3Sc3ccc(C(F)(F)F)cc32)CC1` [TRIFLUOPERAZINE], the pKd in experiment [1] is 5.66; in experiment [2], 5.77; in experiment [3] it was 5.70.
For the molecule `CNC(=O)c1cc2c(=O)n3cccc(C)c3nc2n(CCCO)c1=N`, the pKd in experiment [1] was 5.09; in [2], 5.46; in experiment [3], 5.02.
As for `O=C(NC(=S)Nc1ccc(N2CCCC2)cc1)c1ccccc1[N+](=O)[O-]`, in experiment [2], the outcome was inactive.
In the case of `COc1ccc(N/C(S)=N/CCCn2ccnc2)cc1`, in experiment [2], the result was inactive.
Take `O=C(NN=Cc1ccc(Br)cc1)c1cc[n+](Cc2ccccc2)cc1`: the outcome in [1] and in [3] was Active. Also, the pKd in [2] is 4.48.
On to `Nc1c(S(=O)(=O)O)cc(Nc2cccc(S(N)(=O)=O)c2)c2c1C(=O)c1ccccc1C2=O`, for which the inhibition result in experiment [13] was “Active”.
